Laboratory results: ChEMBL document CHEMBL1137675, “Convenient one-pot synthesis of novel 2-substituted benzimidazoles, tetrahydrobenzimidazoles and imidazoles and evaluation of their in vitro antibacterial and antifungal activities” (2009)
Values after ≈ are worked out from the molar mass of the structure shown.

Tests used:
Candida albicans [1] = assay: Antifungal activity against Candida albicans IOA-109 at 37 degC after 18 to 48 hrs; type: functional
Trichoderma viride [2] = assay: Antifungal activity against Trichoderma viride at 28 degC after 72 hrs; type: functional
How it was run: (§1)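 Filamentous fungi were kept on SDA at 28 °C. Spores from 7-day cultures were suspended in sterile normal saline to about 10⁵ cfu/ml, and about 0.1 ml was spread on SDA plates. Compounds were serially diluted two-fold in DMSO and impregnated on 8 mm discs, with a solvent control disc on each plate. Plates were held at 28 °C for 72 h or more, and inhibition zone diameter was read in mm.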

Penicillium sp. [3] = assay: Antifungal activity against Penicillium sp. at 28 degC after 72 hrs; type: functional; how it was run: as §1
Candida albicans [4] = assay: Antifungal activity against Candida albicans IOA-109 at 30 ug/disk at 37 degC after 18 to 48 hrs; type: functional, organism-based
How it was run: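 Disc diffusion on SDA. Inoculum was grown overnight in SD broth at 37 °C, centrifuged, and resuspended in sterile NSS to 10⁵ cfu/ml; about 0.1 ml was spread per plate. 8 mm discs carried compound from a DMSO stock, alongside a solvent disc and a nystatin disc. After 18–48 h at 37 °C, inhibition-zone diameter was read in mm.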

Penicillium sp. [5] = assay: Antifungal activity against Penicillium sp. at 30 ug/disk at 28 degC after 72 hrs; type: functional, organism-based
How it was run: (§2)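 Disc diffusion on SDA; cultures were kept at 28 °C. Spores from 7-day cultures were suspended in sterile normal saline ([…] NaCl as printed) and diluted to about 10⁵ cfu/ml; about 0.1 ml was spread per plate. 8 mm discs carried compound from a DMSO stock, alongside a solvent disc and a nystatin disc. After 72 h or more at 28 °C, inhibition-zone diameter was read in mm.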

Trichoderma viride [6] = assay: Antifungal activity against Trichoderma viride at 30 ug/disk at 28 degC after 72 hrs; type: functional, organism-based; how it was run: as §2
Aspergillus niger [7] = assay: Antifungal activity against Aspergillus niger at 30 ug/disk at 28 degC after 72 hrs; type: functional, organism-based; how it was run: as §2
Helminthosporium [8] = assay: Antifungal activity against Helminthosporium oryzae 2537 ICAR at 28 degC after 72 hrs; type: functional; how it was run: as §1
Helminthosporium [9] = assay: Antifungal activity against Helminthosporium oryzae 2537 ICAR at 30 ug/disk at 28 degC after 72 hrs; type: functional, organism-based; how it was run: as §2
Aspergillus niger [10] = assay: Antifungal activity against Aspergillus niger at 28 degC after 72 hrs; type: functional; how it was run: as §1
Salmonella typhimurium [11] = assay: Antibacterial activity against Salmonella Typhimurium MTCC 98 at 37 degC after 24 hrs by filter paper disk method; type: functional, Salmonella enterica subsp. enterica serovar Typhimurium; settings: for MIC: Salmonella enterica, MTCC 98, 24 h
How it was run: (§3)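 Compounds were taken from a 1 mg/ml DMSO stock and serially diluted two-fold over a 300 to 18.75 range, then loaded onto sterile 8 mm paper discs. Bacteria were grown overnight in nutrient broth at 37 °C, pelleted, and resuspended in sterile NSS to 10⁵ cfu/ml. About 0.1 ml was spread on NA plates. Plates were incubated 24 h at 37 °C with a solvent control disc, and inhibition zone diameter was read in mm.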

Bacillus subtilis [12] = assay: Antibacterial activity against Bacillus subtilis ATCC 6051 at 30 ug/disk at 37 degC after 24 hrs by filter paper disk method; type: functional; settings: ATCC 6051, 24 h, read-out: DIZ
How it was run: (§4)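 Chloramphenicol was given as a reference antibiotic disc. Bacteria were grown overnight in nutrient broth at 37 °C and adjusted to 10⁵ cfu/ml in sterile NSS. About 0.1 ml was spread on NA plates next to 8 mm discs, including a solvent disc. Plates were incubated 24 h at 37 °C, and zones of inhibition were measured in mm.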

Escherichia coli [13] = assay: Antibacterial activity against Escherichia coli K-12 at 30 ug/disk at 37 degC after 24 hrs by filter paper disk method; type: functional; settings: K-12, 24 h, read-out: DIZ
How it was run: (§5)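 Disc diffusion on nutrient agar. Inoculum was grown overnight in NA broth at 37 °C, centrifuged, and resuspended in sterile NSS to 10⁵ cfu/ml; about 0.1 ml was spread per plate. Sterile 8 mm discs carried compound, with a 1 mg/ml DMSO stock diluted two-fold from 300 to 18.75. Controls were a solvent disc and a chloramphenicol disc. After 24 h at 37 °C, inhibition-zone diameter was read in mm.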

Salmonella typhimurium [14] = assay: Antibacterial activity against Salmonella Typhimurium MTCC 98 at 30 ug/disk at 37 degC after 24 hrs by filter paper disk method; type: functional, Salmonella enterica subsp. enterica serovar Typhimurium; settings: Salmonella enterica, MTCC 98, 24 h; read-out: DIZ; how it was run: as §4
Bacillus subtilis [15] = assay: Antibacterial activity against Bacillus subtilis ATCC 6051 at 37 degC after 24 hrs by filter paper disk method; type: functional; settings: for MIC: Bacillus subtilis, ATCC 6051, 24 h; how it was run: as §3
Escherichia coli [16] = assay: Antibacterial activity against Escherichia coli K-12 at 37 degC after 24 hrs by filter paper disk method; type: functional; settings: for MIC: Escherichia coli, K-12, 24 h; how it was run: as §3
Staphylococcus aureus [17] = assay: Antibacterial activity against Staphylococcus aureus MSSA 22 at 37 degC after 24 hrs by filter paper disk method; type: functional; settings: for MIC: Staphylococcus aureus, MSSA 22, 24 h; how it was run: as §3
Staphylococcus aureus [18] = assay: Antibacterial activity against Staphylococcus aureus MSSA 22 at 30 ug/disk at 37 degC after 24 hrs by filter paper disk method; type: functional; settings: MSSA 22, 24 h, read-out: DIZ; how it was run: as §5

| Compound | MIC (Salmonella typhimurium [11]) [µg/mL] | MIC (Bacillus subtilis [15]) [µg/mL] | MIC (Escherichia coli [16]) [µg/mL] | MIC (Staphylococcus aureus [17]) [µg/mL] | diameter of the inhibition zone (DIZ) (Candida albicans [1]) [mm] | MIC (Candida albicans [1]; Candida albicans, IOA-109) [µg/mL] | diameter of the inhibition zone (DIZ) (Trichoderma viride [2]) [mm] | MIC (Trichoderma viride [2]; Trichoderma viride, 72 h) [µg/mL] | diameter of the inhibition zone (DIZ) (Penicillium sp. [3]) [mm] | MIC (Penicillium sp. [3]; Penicillium sp., 72 h) [µg/mL] | diameter of the inhibition zone (DIZ) (Salmonella typhimurium [11]) [mm] | diameter of the inhibition zone (DIZ) (Bacillus subtilis [15]) [mm] | diameter of the inhibition zone (DIZ) (Helminthosporium [8]) [mm] | MIC (Helminthosporium [8]; Helminthosporium, 72 h) [µg/mL] | diameter of the inhibition zone (DIZ) (Escherichia coli [16]) [mm] | diameter of the inhibition zone (DIZ) (Staphylococcus aureus [17]) [mm] | diameter of the inhibition zone (DIZ) (Aspergillus niger [10]) [mm] | MIC (Aspergillus niger [10]; Aspergillus niger, 72 h) [µg/mL] | further results |
| --- | --- | --- | --- | --- | --- | --- | --- | --- | --- | --- | --- | --- | --- | --- | --- | --- | --- | --- | --- |
| NYSTATIN |  |  |  |  |  |  |  |  |  |  |  |  |  |  |  |  |  |  | MIC (Candida albicans [1]): 6 µg/mL; MIC (Trichoderma viride [2]): 6 µg/mL; MIC (Penicillium sp. [3]): 6 µg/mL; inhibition zone (IZ) (Candida albicans [4]): 20 mm; inhibition zone (IZ) (Penicillium sp. [5]): 20 mm; inhibition zone (IZ) (Trichoderma viride [6]): 15 mm; inhibition zone (IZ) (Aspergillus niger [7]): 18 mm; MIC (Helminthosporium [8]): 12.5 µg/mL; inhibition zone (IZ) (Helminthosporium [9]): 18 mm; MIC (Aspergillus niger [10]): 12.5 µg/mL |
| O=C(N[C@H](CO)[C@H](O)c1ccc([N+](=O)[O-])cc1)C(Cl)Cl [CHLORAMPHENICOL] | 6 (≈ 18.6 µM) | 6 (≈ 18.6 µM) | 12.5 (≈ 38.7 µM) | 12.5 (≈ 38.7 µM) |  |  |  |  |  |  |  |  |  |  |  |  |  |  | zone of inhibition at 30 µg/disc (Bacillus subtilis [12]): 24 mm; zone of inhibition at 30 µg/disc (Escherichia coli [13]): 25 mm; zone of inhibition at 30 µg/disc (Salmonella typhimurium [14]): 20 mm; zone of inhibition at 30 µg/disc (Staphylococcus aureus [18]): 26 mm |
| CCCCC/C=C\CC[C@H](O)CCCCCCCc1nc2c([nH]1)CCCC2 | 75 (≈ 200 µM) | 75 (≈ 200 µM) | 150 (≈ 400 µM) | 75 (≈ 200 µM) | 19 | 75 (≈ 200 µM) | 8 | 37.5 (≈ 100 µM) | 17 | 75 (≈ 200 µM) | 13 | 23 | 11 | 150 (≈ 400 µM) | 16 | 16 | 12 | 37.5 (≈ 100 µM) |  |
| CCCCC/C=C\CC[C@H](O)CCCCCCCc1nc2cc(Cl)ccc2[nH]1 | 37.5 (≈ 92.6 µM) | 75 (≈ 185 µM) | 37.5 (≈ 92.6 µM) | 37.5 (≈ 92.6 µM) | 18 | 37.5 (≈ 92.6 µM) | 8 | 37.5 (≈ 92.6 µM) | 19 | 37.5 (≈ 92.6 µM) | 17 | 20 | 14 | 75 (≈ 185 µM) | 19 | 21 | 14 | 37.5 (≈ 92.6 µM) |  |
| CCCCC/C=C\CC[C@H](O)CCCCCCCc1nc2ccccc2[nH]1 | 75 (≈ 202 µM) | 75 (≈ 202 µM) | 150 (≈ 405 µM) | 150 (≈ 405 µM) | 18 | 75 (≈ 202 µM) | 8 | 75 (≈ 202 µM) | 17 | 75 (≈ 202 µM) | 12 | 19 | 11 | 150 (≈ 405 µM) | 17 | 19 | 14 | 150 (≈ 405 µM) |  |
| C=CCCCCCCCCc1ncc[nH]1 | 74 (≈ 359 µM) | 37.5 (≈ 182 µM) | 150 (≈ 727 µM) | 150 (≈ 727 µM) | 19 | 75 (≈ 363 µM) | 6 | 75 (≈ 363 µM) | 16 | 150 (≈ 727 µM) | 14 | 22 | 12 | 150 (≈ 727 µM) | 15 | 16 | 11 | 150 (≈ 727 µM) |  |
| CCCCCCCC/C=C/CCCCCCCc1nc2cc([N+](=O)[O-])ccc2[nH]1 | 37.5 (≈ 93.8 µM) | 37.5 (≈ 93.8 µM) | 75 (≈ 188 µM) | 37.5 (≈ 93.8 µM) | 19 | 37.5 (≈ 93.8 µM) | 8 | 37.5 (≈ 93.8 µM) | 18 | 37.5 (≈ 93.8 µM) | 11 | 20 | 12 | 75 (≈ 188 µM) | 20 | 21 | 15 | 37.5 (≈ 93.8 µM) |  |
| C=CCCCCCCCCc1nc2cc(Cl)ccc2[nH]1 | 37.5 (≈ 129 µM) | 75 (≈ 258 µM) | 75 (≈ 258 µM) | 37.5 (≈ 129 µM) | 18 | 37.5 (≈ 129 µM) | 10 | 37.5 (≈ 129 µM) | 19 | 37.5 (≈ 129 µM) | 14 | 19 | 15 | 75 (≈ 258 µM) | 20 | 22 | 15 | 37.5 (≈ 129 µM) |  |
| C=CCCCCCCCCc1nc2ccccc2[nH]1 | 75 (≈ 293 µM) | 75 (≈ 293 µM) | 150 (≈ 585 µM) | 150 (≈ 585 µM) | 19 | 75 (≈ 293 µM) | 7 | 75 (≈ 293 µM) | 18 | 75 (≈ 293 µM) | 16 | 22 | 13 | 150 (≈ 585 µM) | 18 | 20 | 14 | 150 (≈ 585 µM) |  |
